Data as given in publication PMC3447631 (Chemistry & biology, 2012).
Entries after “also recorded” stand apart in the source; their conditions may differ.

What was measured:
[1] = test system: endogenous insulin promoter; experiment: Endogenous insulin mRNA; type: cell-based, human; conditions: T6PNE cells
Outline: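 Q-PCR of endogenous insulin mRNA in T6PNE cells after 48 h exposure to test compound across a concentration series. For fatty acids, cells got 1μM tamoxifen plus fatty acid or DMSO vehicle for 48 hours before RNA harvest. Insulin mRNA was normalized to GAPDH or 18S rRNA; mean ± SE, n=3.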

CYP (2C19) = CYP (2C19) (Homo sapiens, UniProt P33261); experiment: Ricerca hit profiling panel: CYP 2C19; type: biochemical; conditions: Ricerca panel of 41 receptors/enzymes
CYP (2C19), sequence (P33261 whole entry): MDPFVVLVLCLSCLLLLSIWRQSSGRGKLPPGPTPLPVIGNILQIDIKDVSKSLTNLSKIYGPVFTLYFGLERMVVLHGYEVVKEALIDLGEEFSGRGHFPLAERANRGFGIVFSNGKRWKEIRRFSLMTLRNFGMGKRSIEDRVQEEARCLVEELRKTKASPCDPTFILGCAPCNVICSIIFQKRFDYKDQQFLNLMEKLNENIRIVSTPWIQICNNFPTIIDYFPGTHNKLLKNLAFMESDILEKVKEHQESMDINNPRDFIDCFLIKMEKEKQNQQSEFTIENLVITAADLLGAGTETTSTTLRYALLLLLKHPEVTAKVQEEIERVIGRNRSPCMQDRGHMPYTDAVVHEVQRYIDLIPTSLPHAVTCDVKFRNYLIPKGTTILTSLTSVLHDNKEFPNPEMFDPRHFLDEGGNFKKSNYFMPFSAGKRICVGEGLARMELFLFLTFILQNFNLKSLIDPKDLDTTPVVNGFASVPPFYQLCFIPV

[2] = Tolerability and VetScan liver panel blood chemistry in mice; type: in vivo
Outline: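 NONcNZO10/LtJ or ICR mice received vehicle (DMSO) or test compound IP once daily for 5 days. Normal-mouse groups were DMSO, 30 mg/kg/day and 10 mg/kg/day (n=4 each). Blood was drawn before sacrifice and run on a VetScan analyzer for ALP, ALT, GGT (IU/L), bile acids (μmol/L), total bilirubin, BUN, cholesterol (mg/dL) and albumin (g/dL).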

tumor cell lines = experiment: Toxicity to tumor cell lines versus cultured primary cells in vitro; type: cell-based
HNF4α gene expression [3] = experiment: HNF4α mRNA expression in MIN6 cells; type: cell-based, murine; conditions: 5 hours
p57Kip2 expression = experiment: Kip2 mRNA in T6PNE cells; type: cell-based, human
Outline: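 Kip2 mRNA in T6PNE cells measured by Q-PCR, normalized to 18s rRNA. Treated and DMSO vehicle cells were compared by Student's t-test.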

[4] = test system: panel of 60 human tumor cell lines; experiment: NCI DTP panel of 60 human tumor cell lines; type: cell-based; conditions: NCI/NIH DTP screen
HNF4α protein = HNF4α protein and Ki67 in mouse tissues after IP injection; type: in vivo; conditions: mice
[5] = Hepatic microsomal stability; type: in vitro ADME; conditions: 60-minute incubation in vitro
PPARγ = type: cell-based; conditions: PPRE-Luc, HeLa
Outline: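 HeLa cells were co-transfected with a PPRE-Luc reporter, with or without a PPARγ expression vector, then treated with test compound. Read-out was luciferase activity; mean ± SE, n=3.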

HNF4α DNA binding = molecular target: T1, HNF4α DNA binding (Homo sapiens, UniProt P41235); experiment: HNF4α DNA binding, HNF TransAM ELISA on HepG2 nuclear extracts; type: cell-based; conditions: HepG2 incubated overnight with compound
T1 sequence (P41235 1-474): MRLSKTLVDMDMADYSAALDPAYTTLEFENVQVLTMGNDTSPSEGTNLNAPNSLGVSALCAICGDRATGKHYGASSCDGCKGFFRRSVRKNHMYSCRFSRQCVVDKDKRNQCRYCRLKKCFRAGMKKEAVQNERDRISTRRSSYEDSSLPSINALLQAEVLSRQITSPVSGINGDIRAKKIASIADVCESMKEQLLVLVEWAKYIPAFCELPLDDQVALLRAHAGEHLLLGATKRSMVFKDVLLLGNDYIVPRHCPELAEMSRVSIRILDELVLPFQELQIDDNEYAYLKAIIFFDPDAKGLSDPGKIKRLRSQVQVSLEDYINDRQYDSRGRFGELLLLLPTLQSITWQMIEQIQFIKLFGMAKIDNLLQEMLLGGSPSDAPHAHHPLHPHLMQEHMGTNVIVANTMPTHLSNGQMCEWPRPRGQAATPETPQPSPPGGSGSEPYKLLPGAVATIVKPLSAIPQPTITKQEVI
Outline: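 HepG2 cells were incubated overnight with test compound. Nuclear protein extracts (5μg) were added to wells bearing an oligonucleotide with an HNF4α binding site. Bound HNF4α was detected with an anti-HNF4α antibody (ELISA). Mean ± SD, n=3 biological replicates; Student's t-test.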

[6] = test system: primary murine hepatocytes; experiment: Primary murine hepatocytes in vitro; type: cell-based
Outline: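 Primary murine hepatocytes were exposed to DMSO or test compound (5μM) for 3 days, then fixed and stained with Oil Red O.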

liver = experiment: Hepatic steatosis in mice; type: in vivo; conditions: 10 and 30 mg/kg IP, dose-dependent
HNF4α gene expression [7] = experiment: HNF4α mRNA expression in HepG2 cells; type: cell-based; conditions: 48 hours
Outline: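 HNF4α mRNA in treated HepG2 cells measured by Q-PCR and normalized to 18S rRNA. Differences in expression assessed by Student's t-test.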

[8] = test system: HNF4α-responsive OTC promoter; experiment: OTC promoter-luciferase reporter co-transfected with full length human HNF4α; type: cell-based; conditions: 1μM, 48 hours
L-type calcium channel = experiment: Ricerca hit profiling panel: L-type calcium channel; type: binding; conditions: Ricerca panel of 41 receptors/enzymes
[9] = In vivo PK studies in mice; conditions: mouse, plasma
Hep3B cells = experiment: Hep3B-Luc orthotopic xenograft in liver of nude mice; type: in vivo; conditions: 30 mg/kg IP daily or every other day
Outline: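 Orthotopic model: luciferase-expressing Hep3B cells were injected into the liver parenchyma of nude mice. Once tumour was established (luciferase counts doubled on 3 consecutive bioluminescent reads), mice received test compound 30 mg/kg IP daily or every other day as tolerated, or DMSO vehicle. Tumour and normal liver were harvested after 20–57 days for Oil Red O, cleaved caspase-3 immunostaining and TUNEL.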

Solubility = type: physicochemical; conditions: limits deliverable dose in vivo
HNF4α = molecular target: T2, HNF4α (Homo sapiens, UniProt P41235); experiment: DARTS assay in HepG2 cells; type: binding; conditions: HepG2, 20μM, 24hr, subtilisin
T2 sequence (P41235 1-474): T1 sequence (P41235 1-474)
Outline: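 DARTS: HepG2 cells were treated with DMSO or test compound at 20μM for 24hr. Read-out is the ligand-induced change in HNF4α sensitivity to proteolysis.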

Hep3B-Luc cells = experiment: Hep3B-Luc cytotoxicity; type: cell-based, human
Outline: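 Hep3B cells engineered to express luciferase from a CMV promoter, tested alongside primary hepatocytes. Viability was read as bioluminescence at 24, 48 and 72 hours after treatment. Cell division was followed by BrdU uptake, with Oil Red O fat staining.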

T6PNE cells = experiment: Acylcarnitine analysis by GC/MS of T6PNE cell extracts; type: cell-based, human

Cc1ccc([N+](=O)[O-])cc1S(=O)(=O)n1c(C)nc2ccccc21 [BI6015, 2-Methyl-1-(2-methyl-5-nitrophenylsulfonyl)-1H-benzo[d]imidazole]
effect on endogenous insulin expression / insulin promoter activity [1]: potently inhibited
reduction of endogenous insulin gene expression [1]: 50 fold
cross reactivity with CYP 2C19 (CYP (2C19)): significant cross reactivity
tolerability ([2]; IP once per day for 5 days, 30 mg/kg): well tolerated
blood chemistries, including ALT ([2]; VetScan Liver Panel): unaffected
toxicity to tumor cell lines in vitro (tumor cell lines): toxic
effect on HNF4α expression in MIN6 (HNF4α gene expression [3]): strongly repressed
effect on Kip2 expression (p57Kip2 expression): reduced
effect on panel of 60 human tumor cell lines [4]: Slowed growth and/or toxicity
HNF4α expression in the intestine or kidney (HNF4α protein; IP): does not change
HNF4α protein in the liver (HNF4α protein; IP): loss of HNF4α protein
number of cells expressing Ki67 in liver, intestine or kidney (HNF4α protein; versus vehicle): no difference
hepatic microsomal stability, compound remained [5]: 22%
activity as PPARγ agonist (PPARγ): lacked activity as a PPARγ agonist; also recorded: not to be a PPARγ agonist
effect on HNF4α DNA binding (HNF4α DNA binding): potently repressed
toxicity in primary hepatocytes in vitro [6]: Toxicity was not observed
steatosis in primary mouse hepatocytes in vitro ([6]; 5μM, 3 days, Oil Red O): induced steatosis
hepatic steatosis in vivo (liver): marked fat accumulation (steatosis)
effect on HNF4α expression in HepG2 (HNF4α gene expression [7]): strongly repressed
OTC promoter-driven luciferase expression in CV-1 cells [8]: inhibited
OTC promoter-driven luciferase expression in HepG2 cells [8]: inhibited
cross reactivity with L-type calcium channel (L-type calcium channel): significant cross reactivity
AUC ([9]; ip, 30 mg/kg): 0.0267 µg·h/mL
half-life ([9]; other: oral gavage or intraperitoneal (IP) injection): ~1.5 h
apoptosis (TUNEL, cleaved caspase-3) in the normal liver (Hep3B cells): but not in the normal liver
apoptosis (TUNEL, cleaved caspase-3) within the tumor (Hep3B cells): high levels of apoptotic cells
tumor luciferase counts (Hep3B cells): some treated animals exhibited decreased luciferase counts, this did not occur in all animals
Oil Red O staining in normal liver and tumor (Hep3B cells; 20–57 days): marked induction
solubility (Solubility): limited solubility
effect on HNF4α protease sensitivity (DARTS) (HNF4α): induced altered HNF4α protease sensitivity
BrdU incorporation in Hep3B-Luc cells (Hep3B-Luc cells; after 48 hours of treatment): decreased
toxicity to Hep3B cells (Hep3B-Luc cells; bioluminescence, 24, 48 and 72 hours): markedly toxic
acetylcarnitine (T6PNE cells): concurrent increase
longer chain acylcarnitines (C18, C18:1, C16, C14) (T6PNE cells): decreased levels
